One assay deals with J774.A1. The experiment in a line: Antiproliferative activity against mouse J774.A1 cells after 72 hrs by MTT conversion assay. It counts as cell-based. The settings on record: J774.A1, 72 h. An outline of the steps:
(§1)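 Cells (3.4 × 10^4) plated in 96-well plates and left to adhere 2 h at 37 °C, 5% CO2/95% air; medium replaced, 1:4 serial dilutions of compound added, incubated 72 h. Viability by MTT conversion, OD read at 620 nm; % dead cells = 100 − (OD treated/OD control) × 100. 6-mercaptopurine serial dilutions run in some experiments.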

A further assay relates to HEK293. Kind of assay: Antiproliferative activity against human HEK293 cells after 72 hrs by MTT conversion assay. It counts as cell-based. The settings on record: HEK293, 72 h. An outline of the steps: as §1
(Tetrazolium dyes change colour on reduction, which living cells bring about.)

A further assay concerns WEHI-164. The experiment in a line: Antiproliferative activity against mouse WEHI164 cells after 72 hrs by MTT conversion assay. It counts as functional, cell-based. The settings on record: WEHI-164, 72 h. An outline of the steps:
as §1

What is called IC50 is the concentration that gives 50% inhibition. Low values mean higher potency, high ones lower potency.

Each structure is given as a SMILES string.

For `C[C@@H]1O[C@@H](O[C@H]2[C@H](O)[C@@H](O)[C@H](OC[C@H]3O[C@@H](OC(=O)[C@]45CCC(C)(C)C[C@H]4C4=CC[C@@H]6[C@@]7(C)CC[C@H](O[C@H]8OC[C@H](O)[C@H](O[C@@H]9O[C@H](CO)[C@@H](O[C@@H]%10O[C@H](CO)[C@@H](O)[C@H](O)[C@H]%10O)[C@H](O)[C@H]9O)[C@H]8O)C(C)(C)[C@@H]7CC[C@@]6(C)[C@]4(C)CC5)[C@H](O)[C@@H](O)[C@@H]3O)O[C@@H]2CO)[C@H](O)[C@H](O)[C@H]1O`, the midpoint of inhibition in the assay on J774.A1, the IC50, lay at 3 µM.

Consider `CC1(C)CC[C@]2(C(=O)O[C@@H]3O[C@H](CO)[C@@H](O)[C@H](O)[C@H]3O)[C@H](O)C[C@]3(C)C(=CC[C@@H]4[C@@]5(C)CC[C@H](O[C@@H]6O[C@H](C(=O)O)[C@@H](O)[C@H](O)[C@H]6O[C@@H]6O[C@H](CO)[C@@H](O)[C@H](O)[C@H]6O)C(C)(C)[C@@H]5CC[C@]43C)[C@@H]2C1`, for which the IC50 was 0.19 µM with J774.A1, 0.23 µM in the assay with HEK293 and 0.34 µM with WEHI-164.

Regarding `C[C@@H]1O[C@@H](O[C@H]2[C@H](O)[C@@H](O)[C@H](OC[C@H]3O[C@@H](OC(=O)[C@]45CCC(C)(C)C[C@H]4C4=CC[C@@H]6[C@@]7(C)CC[C@H](O[C@H]8OC[C@H](O)[C@H](O[C@@H]9O[C@H](CO)[C@@H](O)[C@H](O)[C@H]9O)[C@H]8O)C(C)(C)[C@@H]7CC[C@@]6(C)[C@]4(C)CC5)[C@H](O)[C@@H](O)[C@@H]3O)O[C@@H]2CO)[C@H](O)[C@H](O)[C@H]1O`, the results for the IC50 in the assay on J774.A1 and in the assay on WEHI-164 were 3.6 µM and 7 µM, respectively.

In the assay with J774.A1, `C[C@@H]1O[C@@H](O[C@H]2[C@H](O)[C@@H](O)[C@H](OC[C@H]3O[C@@H](OC(=O)[C@]45CCC(C)(C)C[C@H]4C4=CC[C@@H]6[C@@]7(C)CC[C@H](O[C@@H]8O[C@H](C(=O)O)[C@@H](O)[C@H](O)[C@H]8O[C@@H]8O[C@H](CO)[C@@H](O)[C@H](O)[C@H]8O)C(C)(C)[C@@H]7CC[C@@]6(C)[C@]4(C)CC5)[C@H](O)[C@@H](O)[C@@H]3O)O[C@@H]2CO)[C@H](O)[C@H](O)[C@H]1O` showed an IC50 of 6.9 µM.

Consider `C[C@@H]1O[C@@H](O[C@H]2[C@H](O)[C@@H](O)[C@H](OC[C@H]3O[C@@H](OC(=O)[C@]45CCC(C)(C)C[C@H]4C4=CC[C@@H]6[C@@]7(C)CC[C@H](O[C@H]8OC[C@H](O)[C@H](O)[C@H]8O)C(C)(C)[C@@H]7CC[C@@]6(C)[C@]4(C)CC5)[C@H](O)[C@@H](O)[C@@H]3O)O[C@@H]2CO)[C@H](O)[C@H](O)[C@H]1O`, for which the IC50 is 2.5 µM in the assay on J774.A1 and 3.4 µM in the assay with WEHI-164.

For the molecule `C[C@@H]1O[C@@H](O[C@H]2[C@H](O)[C@@H](O)[C@H](O[C@@H]3[C@@H](O)[C@H](OC[C@H]4O[C@@H](OC(=O)[C@]56CCC(C)(C)C[C@H]5C5=CC[C@@H]7[C@@]8(C)CC[C@H](O[C@H]9OC[C@H](O)[C@H](O[C@@H]%10O[C@H](CO)[C@@H](O[C@@H]%11O[C@H](CO)[C@@H](O)[C@H](O)[C@H]%11O)[C@H](O)[C@H]%10O)[C@H]9O)C(C)(C)[C@@H]8CC[C@@]7(C)[C@]5(C)C[C@H]6O)[C@H](O)[C@@H](O)[C@@H]4O)O[C@H](CO)[C@H]3O)O[C@@H]2CO)[C@H](O)[C@H](O)[C@H]1O`, the concentration for half-maximal inhibition (IC50) in the assay on J774.A1 is 0.32 µM; in the assay with HEK293, 1.3 µM; with WEHI-164, 1.7 µM.

Take `CC1(C)CC[C@]2(C(=O)O[C@@H]3O[C@H](CO)[C@@H](O)[C@H](O)[C@H]3O)CC[C@]3(C)C(=CC[C@@H]4[C@@]5(C)CC[C@H](O[C@H]6OC[C@H](O)[C@H](O[C@@H]7O[C@H](CO)[C@@H](O)[C@H](O)[C@H]7O)[C@H]6O)C(C)(C)[C@@H]5CC[C@]43C)[C@@H]2C1`: the figures for the half-inhibitory concentration (IC50) with J774.A1 and in the assay with WEHI-164 were 3.9 µM and 4.6 µM, respectively.

`C[C@@H]1O[C@@H](O[C@H]2[C@H](O)[C@@H](O)[C@H](O[C@@H]3[C@@H](O)[C@H](OC[C@H]4O[C@@H](OC(=O)[C@]56CCC(C)(C)C[C@H]5C5=CC[C@@H]7[C@@]8(C)CC[C@H](O[C@H]9OC[C@H](O)[C@H](O[C@@H]%10O[C@H](CO)[C@@H](O[C@@H]%11O[C@H](CO)[C@@H](O)[C@H](O)[C@H]%11O)[C@H](O)[C@H]%10O)[C@H]9O)C(C)(C)[C@@H]8CC[C@@]7(C)[C@]5(C)CC6)[C@H](O)[C@@H](O)[C@@H]4O)O[C@H](CO)[C@H]3O)O[C@@H]2CO)[C@H](O)[C@H](O)[C@H]1O` had an IC50 in the assay with J774.A1 of 9 µM.

The values above are taken from ChEMBL document CHEMBL1157383, “Antiproliferative oleanane saponins from Meryta denhamii” (J Nat Prod, 2008).
